# Laboratory results reported in ChEMBL document CHEMBL3397016, “SAR-studies of γ-secretase modulators with PPARγ-agonistic and 5-lipoxygenase-inhibitory activity for Alzheimer's disease” (Bioorg Med Chem Lett, 2015).
# Active and inactive are the calls of the source. The rule behind the calls is not given here.
# Assays:
# Presenilin-1 [1] = molecular target: T1, Presenilin-1 (Homo sapiens, UniProt P49768); test: Activation of wild-type human presenilin-1 stably overexpressed in CHO cells co-expressing wild-type human amyloid precursor protein assessed as amyloid beta 38 formation after 24 hrs by ELISA; format: cell-based
# [2] = molecular target: T2, Peroxisome proliferator-activated receptor gamma (Homo sapiens, UniProt P37231); test: Activation of human PPARgamma ligand binding domain expressed in COS7 cells by dual luciferase reporter gene assay; format: cell-based, COS-7
# T2 sequence (P37231 whole entry): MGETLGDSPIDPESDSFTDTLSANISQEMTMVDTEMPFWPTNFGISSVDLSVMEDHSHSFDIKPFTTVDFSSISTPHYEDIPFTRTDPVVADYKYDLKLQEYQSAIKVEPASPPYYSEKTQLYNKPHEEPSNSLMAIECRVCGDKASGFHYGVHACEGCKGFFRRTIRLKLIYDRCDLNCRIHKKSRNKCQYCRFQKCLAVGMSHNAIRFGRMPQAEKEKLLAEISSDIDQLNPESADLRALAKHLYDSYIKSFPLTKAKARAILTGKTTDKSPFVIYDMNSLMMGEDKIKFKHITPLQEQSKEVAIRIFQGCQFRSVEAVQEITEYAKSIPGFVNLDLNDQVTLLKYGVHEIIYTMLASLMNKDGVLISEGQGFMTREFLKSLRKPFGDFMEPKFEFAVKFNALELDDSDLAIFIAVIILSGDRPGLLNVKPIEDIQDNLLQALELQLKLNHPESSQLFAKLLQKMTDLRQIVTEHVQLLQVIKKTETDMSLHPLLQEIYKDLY
# Presenilin-1 [3] = molecular target: T1, Presenilin-1; test: Inhibition of wild-type human presenilin-1 stably overexpressed in CHO cells co-expressing wild-type human amyloid precursor protein assessed as inhibition of amyloid beta 42 formation after 24 hrs by ELISA; format: cell-based
# [4] = molecular target: T3, Polyunsaturated fatty acid 5-lipoxygenase (Homo sapiens, UniProt P09917); test: Inhibition of 5-LO in human PMNL assessed as reduction in 5-LO product formation pre-incubated for 15 mins before addition of arachidonic acid substrate by HPLC analysis
# T3 sequence (P09917 whole entry): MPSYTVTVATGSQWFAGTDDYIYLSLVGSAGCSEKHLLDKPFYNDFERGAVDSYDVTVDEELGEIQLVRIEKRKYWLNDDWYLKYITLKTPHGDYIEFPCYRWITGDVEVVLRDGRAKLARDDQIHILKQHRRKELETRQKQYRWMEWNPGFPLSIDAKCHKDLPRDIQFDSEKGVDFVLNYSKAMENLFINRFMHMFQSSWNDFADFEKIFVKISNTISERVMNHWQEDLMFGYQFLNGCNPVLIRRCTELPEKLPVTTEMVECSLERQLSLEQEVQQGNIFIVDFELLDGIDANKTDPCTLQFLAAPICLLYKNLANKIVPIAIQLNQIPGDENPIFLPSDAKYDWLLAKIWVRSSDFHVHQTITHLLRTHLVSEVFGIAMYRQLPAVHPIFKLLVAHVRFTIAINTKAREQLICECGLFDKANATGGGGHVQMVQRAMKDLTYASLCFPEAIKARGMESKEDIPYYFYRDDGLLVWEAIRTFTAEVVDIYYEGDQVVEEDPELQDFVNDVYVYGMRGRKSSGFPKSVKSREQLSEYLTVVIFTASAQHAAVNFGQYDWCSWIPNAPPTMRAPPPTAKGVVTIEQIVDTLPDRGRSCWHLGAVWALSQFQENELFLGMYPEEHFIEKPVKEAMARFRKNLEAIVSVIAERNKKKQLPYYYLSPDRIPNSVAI
# [5] = molecular target: T4, Peroxisome proliferator-activated receptor gamma (Homo sapiens) (UniProt P37231); test: Activation of human PPARgamma ligand binding domain expressed in COS7 cells by dual luciferase reporter gene assay relative to 1 uM pioglitazone; format: cell-based; settings: COS-7
# T4 sequence (whole entry): T2 sequence (P37231 whole entry)
# [6] = molecular target: T5, Prostaglandin G/H synthase 2 (Homo sapiens) (UniProt P35354); test: Inhibition of human recombinant COX2-mediated 12-HHT formation assessed as remaining activity at 10 uM preincubated for 5 mins before arachidonic acid addition by HPLC analysis
# T5 sequence (whole entry): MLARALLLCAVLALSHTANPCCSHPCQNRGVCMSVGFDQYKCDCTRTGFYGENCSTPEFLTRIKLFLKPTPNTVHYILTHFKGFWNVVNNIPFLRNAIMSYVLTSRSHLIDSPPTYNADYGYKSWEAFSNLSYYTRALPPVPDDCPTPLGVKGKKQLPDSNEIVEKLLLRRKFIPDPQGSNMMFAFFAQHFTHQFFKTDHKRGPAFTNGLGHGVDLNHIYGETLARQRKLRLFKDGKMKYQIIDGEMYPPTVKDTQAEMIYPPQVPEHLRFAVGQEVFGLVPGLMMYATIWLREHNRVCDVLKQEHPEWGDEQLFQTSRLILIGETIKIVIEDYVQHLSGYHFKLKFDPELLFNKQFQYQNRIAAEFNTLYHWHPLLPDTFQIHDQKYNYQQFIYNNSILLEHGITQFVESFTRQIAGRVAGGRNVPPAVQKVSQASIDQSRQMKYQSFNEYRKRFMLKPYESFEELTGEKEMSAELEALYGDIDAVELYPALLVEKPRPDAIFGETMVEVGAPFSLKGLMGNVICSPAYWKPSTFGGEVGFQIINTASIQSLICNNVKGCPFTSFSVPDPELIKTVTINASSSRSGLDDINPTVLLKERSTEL
# Method in brief: (§1)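 Cell-free enzyme assays. Data given either as IC50 or as remaining enzyme activity at 10 µM test concentration.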
# [7] = molecular target: T6, Prostaglandin G/H synthase 1 (Ovis aries, UniProt P05979); test: Inhibition of ovine COX1-mediated 12-HHT formation preincubated for 5 mins before arachidonic acid addition by HPLC analysis; method in brief: as §1
# T6 sequence (P05979 whole entry): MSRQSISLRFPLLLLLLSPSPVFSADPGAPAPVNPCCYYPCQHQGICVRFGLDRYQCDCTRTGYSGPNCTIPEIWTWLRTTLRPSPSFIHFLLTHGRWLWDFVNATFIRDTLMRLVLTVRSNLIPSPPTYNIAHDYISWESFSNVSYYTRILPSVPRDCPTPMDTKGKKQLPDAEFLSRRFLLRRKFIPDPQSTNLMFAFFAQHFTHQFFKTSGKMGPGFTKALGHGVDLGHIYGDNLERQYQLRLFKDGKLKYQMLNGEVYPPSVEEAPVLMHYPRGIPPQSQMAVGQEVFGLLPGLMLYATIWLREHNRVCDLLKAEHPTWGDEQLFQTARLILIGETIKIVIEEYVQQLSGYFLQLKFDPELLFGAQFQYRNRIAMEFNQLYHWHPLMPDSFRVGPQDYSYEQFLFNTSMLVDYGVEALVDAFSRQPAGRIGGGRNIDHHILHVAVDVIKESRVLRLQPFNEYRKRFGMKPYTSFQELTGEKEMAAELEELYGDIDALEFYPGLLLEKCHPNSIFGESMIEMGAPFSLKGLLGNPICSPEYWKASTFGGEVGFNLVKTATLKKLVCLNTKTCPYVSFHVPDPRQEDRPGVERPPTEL
# [8] = molecular target: T7, Prostaglandin G/H synthase 2 (Homo sapiens, UniProt P35354); test: Inhibition of human recombinant COX2-mediated 12-HHT formation preincubated for 5 mins before arachidonic acid addition by HPLC analysis; method in brief: as §1
# T7 sequence (P35354 whole entry): T5 sequence (whole entry)
# Prostaglandin E synthase = molecular target: T8, Prostaglandin E synthase (Homo sapiens, UniProt O14684); test: Inhibition of mPGES-1-mediated PGE2 formation in interleukin-1beta-stimulated human A549 microsomal membranes preincubated for 15 mins before PGH2 addition by RP-HPLC analysis
# T8 sequence (O14684 whole entry): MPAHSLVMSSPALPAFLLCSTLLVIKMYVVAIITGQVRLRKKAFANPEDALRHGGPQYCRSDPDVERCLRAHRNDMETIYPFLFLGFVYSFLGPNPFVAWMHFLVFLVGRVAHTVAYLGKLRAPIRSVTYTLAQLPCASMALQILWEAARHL
# [9] = molecular target: T9, Prostaglandin G/H synthase 1 (Ovis aries) (UniProt P05979); test: Inhibition of ovine COX1-mediated 12-HHT formation assessed as remaining activity at 10 uM preincubated for 5 mins before arachidonic acid addition by HPLC analysis; method in brief: as §1
# T9 sequence (whole entry): T6 sequence (P05979 whole entry)
# [10] = molecular target: T4, Peroxisome proliferator-activated receptor gamma (Homo sapiens); test: Activation of human PPARgamma ligand binding domain expressed in COS7 cells at 10 uM by dual luciferase reporter gene assay; format: cell-based; settings: COS-7
SMILES,EC50 (Presenilin-1 [1]) [µM],EC50 ([2]; read-out: EC50) [µM],IC50 (Presenilin-1 [3]) [µM],IC50 ([4]; read-out: IC50) [µM],max activation [5],Activity [6] [%],IC50 [7] [µM],IC50 [8] [µM],IC50 (Prostaglandin E synthase) [µM],Activity [9] [%],EC50 ([2]; cos-7),IC50 [4],Activity [10] [%]
CCCC/C(=C\c1cc(OCc2ccc(Cl)c(Cl)c2)ccc1OCc1ccc(C(F)(F)F)cc1)C(=O)O,3.2,2.11,2,0.3,56%,73.3,> 10,> 10,1.6,59.4,–,–,–
CCCC/C(=C\c1cc(OCc2ccc(OCc3ccccc3)cc2)ccc1OCc1ccc(C(F)(F)F)cc1)C(=O)O,1.8,–,8.5,–,–,–,–,–,–,–,Not Active,Not Active,–
CCCCC(Sc1nc(OCCc2ccccc2)cc(OCCc2ccccc2)n1)C(=O)O (centres undefined),11.3,–,22.8,–,61%,–,–,–,–,–,–,–,–
CCCC/C(=C\c1cc(OCc2ccc(-c3ccccc3)cc2)ccc1OCc1ccc(C(F)(F)F)cc1)C(=O)O,3.2,–,11.9,–,–,–,–,–,–,–,Not Active,Not Active,–
CCCC/C(=C\c1cc(OCc2csc(-c3ccc(C(F)(F)F)cc3)n2)ccc1OCc1ccc(C(F)(F)F)cc1)C(=O)O,10.7,–,2.3,0.9,inactive,84.4,> 10,> 10,> 10,73.5,Not Active,–,–
CCCC/C(=C\c1cc(OCc2ccccc2)ccc1OCc1ccc(C(F)(F)F)cc1)C(=O)O,14.1,11.7,19.3,0.55,108%,84.8,> 10,> 10,5.6,86.6,–,–,–
CCCC/C(=C\c1cc(OCc2ccc(F)cc2)ccc1OCc1ccc(C(F)(F)F)cc1)C(=O)O,13.8,5.17,7,0.5,76%,84.2,> 10,> 10,4.9,78.4,–,–,–
CCCC/C(=C\c1cc(OCc2ccc(C(F)(F)F)cc2)ccc1OCc1ccc(C(F)(F)F)cc1)C(=O)O,1.1,–,1.2,–,–,–,> 10,> 10,> 10,–,–,–,–
CCCC/C(=C\c1cc(OCc2ccc(OCCN3CCOCC3)cc2)ccc1OCc1ccc(C(F)(F)F)cc1)C(=O)O,0.97,3.77,2.2,0.9,66%,95,> 10,> 10,8.7,91.3,–,–,–
CCCC/C(=C\c1cc(OCc2ccc(-c3csc(C)n3)cc2)ccc1OCc1ccc(C(F)(F)F)cc1)C(=O)O,2.2,–,20.2,6.7,–,–,–,–,–,–,Not Active,–,–
CCCC/C(=C\c1cc(OCC(c2ccccc2)c2ccccc2)ccc1OCc1ccc(C(F)(F)F)cc1)C(=O)O,11.2,1.26,11.4,0.25,97%,79.5,> 10,> 10,> 10,61.1,–,–,–
CCCC/C(=C\c1cc(OCc2ccc(CCCC)cc2)ccc1OCc1ccc(C(F)(F)F)cc1)C(=O)O,4.4,–,4.4,–,–,–,–,–,–,–,Not Active,Not Active,–
CCCCC(Sc1nc(OCCC2CCCCC2)cc(OCCC2CCCCC2)n1)C(=O)O (centres undefined),4.6,–,5.1,–,71%,–,–,–,–,–,–,–,–

# The remaining lines, values ahead:
EC50 (Presenilin-1 [1]) [µM],EC50 ([2]; read-out: EC50) [µM],IC50 (Presenilin-1 [3]) [µM],IC50 ([4]; read-out: IC50) [µM],max activation [5],Activity [6] [%],IC50 [7] [µM],IC50 [8] [µM],IC50 (Prostaglandin E synthase) [µM],Activity [9] [%],EC50 ([2]; cos-7),IC50 [4],Activity [10] [%],SMILES
15.6,0.72,14.9,2.1,76%,–,–,–,–,–,–,–,–,CCCC/C(=C\c1cc(Oc2ccccc2)ccc1OCc1ccc(C(F)(F)F)cc1)C(=O)O
4.5,–,5,0.2,–,91.1,> 10,> 10,10,75.7,Not Active,–,–,CCCC/C(=C\c1cc(OCc2ccc(Oc3ccccn3)cc2)ccc1OCc1ccc(C(F)(F)F)cc1)C(=O)O
23.2,2.56,32.1,2.3,120%,–,–,–,–,–,–,–,–,CCCC/C(=C\c1cc(OCc2cccnc2)ccc1OCc1ccc(C(F)(F)F)cc1)C(=O)O
> 40,–,> 40,–,–,–,–,–,–,–,–,Not Active,48,CCCC/C(=C\c1cc(O)ccc1OCc1ccc(C(F)(F)F)cc1)C(=O)O
2.5,12.9,4.1,0.75,56%,77.7,> 10,> 10,5,69.5,–,–,–,CCCC/C(=C\c1cc(OC/C=C/c2ccccc2)ccc1OCc1ccc(C(F)(F)F)cc1)C(=O)O
12,–,11.9,5.7,–,–,–,–,–,–,–,–,26,CCCC/C(=C\c1cc(-c2ccccc2)ccc1OCc1ccc(C(F)(F)F)cc1)C(=O)O
